The target of test [1] is T1, Alpha-1A adrenergic receptor (Rattus norvegicus) (UniProt P43140).
T1 sequence (whole entry): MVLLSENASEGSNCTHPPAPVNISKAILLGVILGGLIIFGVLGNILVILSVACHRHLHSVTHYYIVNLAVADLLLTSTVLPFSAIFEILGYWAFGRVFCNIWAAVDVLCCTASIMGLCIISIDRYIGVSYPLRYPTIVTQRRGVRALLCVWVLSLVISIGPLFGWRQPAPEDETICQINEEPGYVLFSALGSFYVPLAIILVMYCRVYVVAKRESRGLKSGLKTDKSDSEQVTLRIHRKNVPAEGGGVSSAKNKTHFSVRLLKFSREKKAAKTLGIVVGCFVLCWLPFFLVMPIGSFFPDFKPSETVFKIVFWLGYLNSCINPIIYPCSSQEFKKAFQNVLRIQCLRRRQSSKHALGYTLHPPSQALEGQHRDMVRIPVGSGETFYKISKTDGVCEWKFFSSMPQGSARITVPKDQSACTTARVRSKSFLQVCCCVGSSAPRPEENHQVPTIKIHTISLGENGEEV
The test can be described thus: Antagonist activity at alpha1A adrenoceptor in Wistar rat vas deferens assessed as noradrenaline induced contractions after 30 mins. Format: functional, tissue-based. An outline of the steps: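 Prostatic portions (2 cm) of vas deferens from male Wistar rats (275–300 g) were held under 0.35 g tension in Tyrode solution at 37 °C with cocaine present. Tissues were equilibrated 45 min, primed twice with noradrenaline, then given a cumulative isotonic noradrenaline curve.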

Test [2] deals with T2, Alpha-1D adrenergic receptor (Rattus norvegicus) (UniProt P23944).
T2 sequence (whole entry): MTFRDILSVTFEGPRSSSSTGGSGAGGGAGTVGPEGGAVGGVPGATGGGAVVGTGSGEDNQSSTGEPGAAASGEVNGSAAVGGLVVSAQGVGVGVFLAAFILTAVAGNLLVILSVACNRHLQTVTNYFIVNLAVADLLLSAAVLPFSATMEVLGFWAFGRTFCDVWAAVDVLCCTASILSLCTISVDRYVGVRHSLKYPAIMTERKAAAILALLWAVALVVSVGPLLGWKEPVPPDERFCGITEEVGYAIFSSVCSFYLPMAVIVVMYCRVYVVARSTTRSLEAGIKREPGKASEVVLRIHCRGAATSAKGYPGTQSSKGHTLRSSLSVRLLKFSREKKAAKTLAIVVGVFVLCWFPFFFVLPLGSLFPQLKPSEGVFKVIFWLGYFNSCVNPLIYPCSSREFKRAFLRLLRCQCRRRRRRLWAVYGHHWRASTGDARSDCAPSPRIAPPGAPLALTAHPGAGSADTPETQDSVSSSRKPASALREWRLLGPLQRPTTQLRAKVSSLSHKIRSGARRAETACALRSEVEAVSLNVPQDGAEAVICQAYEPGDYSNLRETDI
Conditions: Wistar, Thoracic aorta.

Usually pKb stands for the Kb on a negative log10 scale, so that one unit is a factor of ten.

For `COc1ccc(C[C@@H](C)NCCOc2ccccc2OCc2ccccc2)cc1S(N)(=O)=O`, the pKb was 9.66 in test [1] and 9.2 in test [2]. For the compound `COc1ccc(C[C@@H](C)NCCOc2ccccc2OC(C)C)cc1S(N)(=O)=O`, the pKb in test [1] is 9.66.

The values above are taken from ChEMBL document CHEMBL1629492 (Eur J Med Chem, 2010).
